Experimental data taken from ChEMBL document CHEMBL1152767, “Synthesis and pharmacological evaluation of new arylpiperazines N-[4-[4-(aryl) piperazine-1-yl]-phenyl]-amine derivatives: putative role of 5-HT1A receptors” (2009).
The source made the active and inactive calls. No cut-off for these calls is given here.

Assays:
Rattus norvegicus [1] = test: Anxiolytic activity in Wistar rat assessed as time spent into open arms at 3 mg/kg, ip administered 60 mins before evaluation and measured during 5 mins by elevated plus-maze test; format: functional; details: route intraperitoneal
Summary of the method: (§1)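 Male Wistar rats, 6–8 weeks, 120–150 g, given test agents ip (2 ml/kg; vehicle saline with 1% tween 80 and 1% DMSO) 60 min before testing; WAY-100635 0.5 mg/kg ip 15 min before treatment where used. Maze: two open, two closed arms 50 × 10 cm, raised 50 cm; rat placed centrally facing open arm; 5 min video recording; mean ± S.E.M., n = 8.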

Rattus norvegicus [2] = test: Anxiolytic activity in Wistar rat assessed as number of entries into open arms at 3 mg/kg, ip administered 60 mins before evaluation and measured during 5 mins by elevated plus-maze test; format: functional; details: route intraperitoneal; summary of the method: as §1
Rattus norvegicus [3] = test: Anxiolytic activity in Wistar rat assessed as number of entries into closed arms at 3 mg/kg, ip administered 60 mins before evaluation and measured during 5 mins by elevated plus-maze test; format: functional; details: route intraperitoneal; summary of the method: as §1
Rattus norvegicus [4] = test: Anxiolytic activity in Wistar rat assessed as total number of entries at 3 mg/kg, ip administered 60 mins before evaluation and measured during 5 mins by elevated plus-maze test; format: functional; details: route intraperitoneal; summary of the method: as §1
Rattus norvegicus [5] = test: Anxiolytic activity in ip dosed Wistar rat assessed as decrease in glyoxalase 1 activity in brain; format: functional; design: scale not given: the % may be the effect or the level left
Summary of the method: (§2)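 Rat brain homogenised at 20% in 0.1 M potassium phosphate pH 7.4 with 0.25 M sucrose; spun 800g then 10,500g (4 °C) to give post-mitochondrial supernatant for glutathione reductase, and further 36,000g 1 h for cytosol for glyoxalase 1 (modified Racker method); protein by Lowry with BSA standard.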

Rattus norvegicus [6] = test: Anxiolytic activity in ip dosed Wistar rat assessed as decrease in glutathione reductase activity in brain; format: functional; design: scale not given: the % may be the effect or the level left; summary of the method: as §2
Rattus norvegicus [7] = test: Anxiolytic activity in Wistar rat assessed as decrease in time spent into open arms treated ip 60 mins before evaluation and measured during 5 mins by elevated plus-maze test in presence of WAY-100635; format: functional; design: scale not given: the % may be the effect or the level left; summary of the method: as §1
Rattus norvegicus [8] = test: Anxiolytic activity in Wistar rat assessed as decrease in extracellular serotonin level in brain at 3 mg/kg, ip relative to control; format: functional, organism-based; design: dose 3 mg/kg
Summary of the method: (§3)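 Male Wistar rats dosed ip (vehicle saline/1% tween 80/1% DMSO), WAY-100635 0.5 mg/kg ip 15 min prior where used; decapitated 1 h after dosing, brains frozen at -80 °C. Tissue sonicated in 0.4 M perchloric acid, citrate/phosphate/EDTA added, centrifuged 12,000g at 4 °C; supernatant run on reversed-phase C18 HPLC with fluorescence detection (ex 280, em 340 nm).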

Rattus norvegicus [9] = test: Anxiolytic activity in Wistar rat assessed as decrease in extracellular serotonin level in brain at 3 mg/kg, ip in presence of WAY-100635 relative to control; format: functional; design: scale not given: the % may be the effect or the level left; details: route intraperitoneal; summary of the method: as §3
Rattus norvegicus [10] = test: Anxiolytic activity in ip dosed Wistar rat assessed as decrease in extracellular serotonin level in brain coadministered with WAY-100635 relative to control; format: functional; design: scale not given: the % may be the effect or the level left; summary of the method: as §3
Rattus norvegicus [11] = test: Anxiolytic activity in Wistar rat assessed as time spent into open arms at 5 mg/kg, ip administered 60 mins before evaluation and measured during 5 mins by elevated plus-maze test; format: functional; details: route intraperitoneal
Summary of the method: (§4)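 Male Wistar rats, 6–8 weeks, 120–150 g, housed at 25 ± 2 °C with free food and water. Dosed ip at 2 ml/kg in saline with 1% tween 80 and 1% DMSO, which alone served as control; n = 8. Maze arms 50 × 10 cm, 50 cm above floor. Rat placed centrally facing an open arm, recorded by camera between 9:00 and 15:00 h.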

Rattus norvegicus [12] = test: Anxiolytic activity in Wistar rat assessed as number of entries into open arms at 5 mg/kg, ip administered 60 mins before evaluation and measured during 5 mins by elevated plus-maze test; format: functional; details: route intraperitoneal; summary of the method: as §4
Rattus norvegicus [13] = test: Anxiolytic activity in Wistar rat assessed as number of entries into closed arms at 5 mg/kg, ip administered 60 mins before evaluation and measured during 5 mins by elevated plus-maze test; format: functional; details: route intraperitoneal; summary of the method: as §4
Rattus norvegicus [14] = test: Anxiolytic activity in Wistar rat assessed as total number of entries at 5 mg/kg, ip administered 60 mins before evaluation and measured during 5 mins by elevated plus-maze test; format: functional; details: route intraperitoneal; summary of the method: as §4
Rattus norvegicus [15] = test: Anxiolytic activity in Wistar rat assessed as time spent into open arms at 1 mg/kg, ip administered 60 mins before evaluation and measured during 5 mins by elevated plus-maze test; format: functional; details: route intraperitoneal; summary of the method: as §4
Rattus norvegicus [16] = test: Anxiolytic activity in Wistar rat assessed as number of entries into open arms at 1 mg/kg, ip administered 60 mins before evaluation and measured during 5 mins by elevated plus-maze test; format: functional; details: route intraperitoneal; summary of the method: as §4
Rattus norvegicus [17] = test: Anxiolytic activity in Wistar rat assessed as number of entries into closed arms at 1 mg/kg, ip administered 60 mins before evaluation and measured during 5 mins by elevated plus-maze test; format: functional; details: route intraperitoneal; summary of the method: as §4
Rattus norvegicus [18] = test: Anxiolytic activity in Wistar rat assessed as total number of entries at 1 mg/kg, ip administered 60 mins before evaluation and measured during 5 mins by elevated plus-maze test; format: functional; details: route intraperitoneal; summary of the method: as §4
Rattus norvegicus [19] = test: Anxiolytic activity in Wistar rat assessed as blocked of time spent into open arms at 3 mg/kg, ip administered 60 mins before evaluation and measured during 5 mins by elevated plus-maze test in presence of 0.5 mg/kg, ip WAY-100635; format: functional, organism-based; summary of the method: as §1

Work on `CCOC(=O)Nc1ccc(N2CCN(c3ccccc3OC)CC2)cc1` yielded an Activity (Rattus norvegicus [1]) of 84.36%, an Activity (Rattus norvegicus [2]) of 35.23% and an Activity (Rattus norvegicus [3]) of 11.8. For the same molecule, the Activity (Rattus norvegicus [4]) was 18.21, the Activity (Rattus norvegicus [5]) was 17% and the Activity (Rattus norvegicus [6]) was 12%. For the same molecule, the Activity (Rattus norvegicus [7]) was 20%, the Activity (Rattus norvegicus [8]) was “Active” and the Activity (Rattus norvegicus [9]) was 32%. It also gave an Activity (Rattus norvegicus [10]) of 24%.
For `CC(=O)Nc1ccc(N2CCN(CCc3ccccc3)CC2)cc1`, the Activity (Rattus norvegicus [1]) was 53.67%, the Activity (Rattus norvegicus [2]) was 25.98% and the Activity (Rattus norvegicus [3]) was 10.26. The Activity (Rattus norvegicus [4]) was 13.86.
`O=C(Nc1ccc(N2CCN(CCc3ccccc3)CC2)cc1)c1ccc(Cl)nc1` showed an Activity (Rattus norvegicus [1]) of 50.58%, an Activity (Rattus norvegicus [2]) of 22.9% and an Activity (Rattus norvegicus [3]) of 11.17. The Activity (Rattus norvegicus [4]) was 14.48.
`O=C(Nc1ccc(N2CCN(c3ccccc3Cl)CC2)cc1)c1ccc(Cl)nc1` showed an Activity (Rattus norvegicus [1]) of 53.67%, an Activity (Rattus norvegicus [2]) of 24.56% and an Activity (Rattus norvegicus [3]) of 9.8. The Activity (Rattus norvegicus [4]) was 12.98.
With `O=C1CC2(CCCC2)CC(=O)N1CCCCN1CCN(c2ncccn2)CC1` [BUSPIRONE] the Activity (Rattus norvegicus [11]) was 85.56%, the Activity (Rattus norvegicus [12]) was 37.52% and the Activity (Rattus norvegicus [13]) was 8.91. For the same molecule, the Activity (Rattus norvegicus [14]) was 14.26.
`O=C(Nc1ccc(N2CCN(c3ccccc3)CC2)cc1)c1ccc(Cl)nc1` showed an Activity (Rattus norvegicus [1]) of 56.94%, an Activity (Rattus norvegicus [2]) of 27.48% and an Activity (Rattus norvegicus [3]) of 11.94. The Activity (Rattus norvegicus [4]) was 16.46.
`CCOC(=O)Nc1ccc(N2CCN(c3ccccc3Cl)CC2)cc1` gave an Activity (Rattus norvegicus [1]) of 58.98%, an Activity (Rattus norvegicus [2]) of 30.27% and an Activity (Rattus norvegicus [3]) of 9.75. It also gave an Activity (Rattus norvegicus [4]) of 13.98.
For `CN1C(=O)CN=C(c2ccccc2)c2cc(Cl)ccc21` [DIAZEPAM], the Activity (Rattus norvegicus [15]) was 105.36%, the Activity (Rattus norvegicus [16]) was 45.16% and the Activity (Rattus norvegicus [17]) was 10.13. The Activity (Rattus norvegicus [18]) was 18.47.
Molecule `CCOC(=O)Nc1ccc(N2CCN(CCc3ccccc3)CC2)cc1` has an Activity (Rattus norvegicus [1]) of 53.94%, an Activity (Rattus norvegicus [2]) of 28.49% and an Activity (Rattus norvegicus [3]) of 9.91. It also gave an Activity (Rattus norvegicus [4]) of 13.85.
For `CC(=O)Nc1ccc(N2CCN(c3ccccc3)CC2)cc1`, the Activity (Rattus norvegicus [1]) was 62.67%, the Activity (Rattus norvegicus [2]) was 29.42% and the Activity (Rattus norvegicus [3]) was 10.08. The Activity (Rattus norvegicus [4]) was 14.28.
In the case of `COc1ccccc1N1CCN(c2ccc(NC(C)=O)cc2)CC1`, the Activity (Rattus norvegicus [1]) is reported as 58.77%, the Activity (Rattus norvegicus [2]) is reported as 28.74% and the Activity (Rattus norvegicus [3]) is reported as 9.01. It also gave an Activity (Rattus norvegicus [4]) of 15.45.
`CC(=O)Nc1ccc(N2CCN(c3ccccc3Cl)CC2)cc1` showed an Activity (Rattus norvegicus [1]) of 57.3%, an Activity (Rattus norvegicus [2]) of 26.89% and an Activity (Rattus norvegicus [3]) of 12.3. The Activity (Rattus norvegicus [4]) was 16.82.
`COc1ccccc1N1CCN(c2ccc(NC(=O)c3ccc(Cl)nc3)cc2)CC1` was tested, and the Activity (Rattus norvegicus [1]) was 54.69%, the Activity (Rattus norvegicus [2]) was 28.42% and the Activity (Rattus norvegicus [3]) was 10.93. The Activity (Rattus norvegicus [4]) was 15.26.
In the case of `CCOC(=O)Nc1ccc(N2CCN(c3ccccc3)CC2)cc1`, the Activity (Rattus norvegicus [1]) is reported as 87.6%, the Activity (Rattus norvegicus [2]) is reported as 40.64% and the Activity (Rattus norvegicus [3]) is reported as 9.19. The Activity (Rattus norvegicus [4]) was 15.48, the Activity (Rattus norvegicus [5]) was 20% and the Activity (Rattus norvegicus [6]) was 15%. The Activity (Rattus norvegicus [7]) was 35%, the Activity (Rattus norvegicus [19]) was “inactive” and the Activity (Rattus norvegicus [8]) was “Active”. The Activity (Rattus norvegicus [9]) was 38% and the Activity (Rattus norvegicus [10]) was 30%.
